Experiments:
Format in all cases: functional
HCC 2998 [1] = test: Cytotoxicity against human HCC2998 cells assessed as cell growth at 0.01 uM after 48 hrs by sulforhodamine B assay; conditions: HCC 2998, 48 h, read-out: Activity
TK-10 = test: Growth inhibition of human TK10 cells after 48 hrs by sulforhodamine B assay; conditions: TK-10, 48 h; for CC50: read-out: LC50 (the source's name)
In short: (§1)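 NCI 60-cell screen, five-dose mode. Cells grown in RPMI 1640 with 5% FBS and 2 mM L-glutamine and plated at 5000-40,000 cells/well according to doubling time. After 24 h preincubation, a Tz plate was TCA-fixed. Five concentrations (10-fold or 1/2 log dilutions) were applied for 48 h at 37 °C. SRB staining read at 515 nm. IC50 taken from [(Ti-Tz)/(C-Tz)]×100 = 50.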

A549 [2] = test: Cytotoxicity against human A549 cells assessed as cell growth at 0.01 uM after 48 hrs by sulforhodamine B assay; conditions: A549, 48 h, read-out: Activity
In short: (§2)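 NCI-60 five-dose screen. Cells were grown in RPMI 1640 with 5% FBS and 2 mM L-glutamine, plated at 5000–40,000 cells/well and preincubated for 24 h. Time-zero plates were TCA-fixed. DMSO-solubilized drug was added at five concentrations (10-fold or ½-log serial dilutions) for 48 h at 37 °C, 5% CO2. Cells were TCA-fixed, stained with 0.4% SRB and read at 515 nm. Percent growth used time-zero, control and test absorbances.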

SW-620 [3] = test: Growth inhibition of human SW620 cells after 48 hrs by sulforhodamine B assay; conditions: SW-620, 48 h; for CC50: read-out: LC50 (the source's name); in short: as §1
SW-620 [4] = test: Cytotoxicity against human SW620 cells assessed as cell growth at 10 uM after 48 hrs by sulforhodamine B assay; conditions: SW-620, 48 h, read-out: Activity
SNB-19 = test: Cytotoxicity against human SNB19 cells assessed as cell growth at 0.01 uM after 48 hrs by sulforhodamine B assay; conditions: SNB-19, 48 h, read-out: Activity
HOP-92 [5] = test: Cytotoxicity against human HOP92 cells assessed as cell growth at 100 nM after 48 hrs by sulforhodamine B assay; conditions: HOP-92, 48 h, read-out: Activity
SW-620 [6] = test: Cytotoxicity against human SW620 cells assessed as cell growth at 100 nM after 48 hrs by sulforhodamine B assay; conditions: SW-620, 48 h, read-out: Activity
HCT-15 = test: Cytotoxicity against human HCT15 cells assessed as cell growth at 10 uM; conditions: read-out: Activity
In short: (§3)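 Single-dose NCI-60 screen at 10 µM. Cells were grown in RPMI 1640 with 5% FBS and 2 mM L-glutamine, then treated for 48 h at 37 °C. Protein was measured by SRB staining with absorbance at 515 nm. Percentage growth was recorded, and inhibition percentage was calculated as 100 minus growth percentage.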

UACC-257 = test: Cytotoxicity against human UACC257 cells assessed as cell growth at 10 uM after 48 hrs by sulforhodamine B assay; conditions: UACC-257, 48 h, read-out: Activity
EKVX [7] = test: Cytotoxicity against human EKVX cells assessed as cell growth at 100 nM after 48 hrs by sulforhodamine B assay; conditions: read-out: Activity
[8] = Cytotoxicity against human RPMI8266 cells assessed as cell growth at 1 uM after 48 hrs by sulforhodamine B assay; conditions: read-out: Activity
EKVX [9] = test: Cytotoxicity against human EKVX cells assessed as cell growth at 10 uM; conditions: read-out: Activity; in short: as §3
HL-60(TB) = test: Cytotoxicity against human HL-60(TB) cells assessed as cell growth at 10 uM; conditions: read-out: Activity
In short: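 NCI 60-cell panel screen at a single concentration of 10 µM. Cells are grown in RPMI 1640 with 5% FBS and 2 mM L-glutamine and read by SRB protein staining at 515 nm. Percent growth is measured relative to time-zero and untreated controls; inhibition % is 100 minus growth %.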

KM12 [10] = test: Cytotoxicity against human KM12 cells assessed as cell growth at 100 nM after 48 hrs by sulforhodamine B assay; conditions: KM12, 48 h, read-out: Activity
MOLT-4 = test: Cytotoxicity against human MOLT4 cells assessed as cell growth at 100 nM after 48 hrs by sulforhodamine B assay; conditions: MOLT-4, 48 h, read-out: Activity
SK-MEL-5 [11] = test: Cytotoxicity against human SK-MEL-5 cells assessed as cell growth at 0.001 uM after 48 hrs by sulforhodamine B assay; conditions: SK-MEL-5, 48 h, read-out: Activity
UACC-62 [12] = test: Cytotoxicity against human UACC62 cells assessed as cell growth at 0.001 uM after 48 hrs by sulforhodamine B assay; conditions: UACC-62, 48 h, read-out: Activity
BT-549 = test: Cytotoxicity against human BT549 cells assessed as cell growth at 10 uM; conditions: read-out: Activity; in short: as §3
UACC-62 [13] = test: Cytotoxicity against human UACC62 cells assessed as cell growth at 0.01 uM after 48 hrs by sulforhodamine B assay; conditions: UACC-62, 48 h, read-out: Activity
NCI-H322M = test: Cytotoxicity against human NCI-H322M cells assessed as cell growth at 10 uM after 48 hrs by sulforhodamine B assay; conditions: read-out: Activity
CAKI-1 = test: Cytotoxicity against human Caki1 cells assessed as cell growth at 0.001 uM after 48 hrs by sulforhodamine B assay; conditions: CAKI-1, 48 h, read-out: Activity
M14 = test: Growth inhibition of human M14 cells after 48 hrs by sulforhodamine B assay; conditions: M14, 48 h; for CC50: read-out: LC50 (the source's name); in short: as §1
KM12 [14] = test: Cytotoxicity against human KM12 cells assessed as cell growth at 0.01 uM after 48 hrs by sulforhodamine B assay; conditions: KM12, 48 h, read-out: Activity
HOP-92 [15] = test: Cytotoxicity against human HOP92 cells assessed as cell growth at 1 uM after 48 hrs by sulforhodamine B assay; conditions: HOP-92, 48 h, read-out: Activity
MDA-MB-435 = test: Growth inhibition of human MDA-MB-435 cells after 48 hrs by sulforhodamine B assay; conditions: MDA-MB-435, 48 h; for CC50: read-out: LC50 (the source's name); in short: as §1
HCC 2998 [16] = test: Cytotoxicity against human HCC2998 cells assessed as cell growth at 0.001 uM after 48 hrs by sulforhodamine B assay; conditions: HCC 2998, 48 h, read-out: Activity
A549 [17] = test: Cytotoxicity against human A549 cells assessed as cell growth at 0.001 uM after 48 hrs by sulforhodamine B assay; conditions: A549, 48 h, read-out: Activity; in short: as §2
SK-MEL-5 [18] = test: Growth inhibition of human SK-MEL-5 cells after 48 hrs by sulforhodamine B assay; conditions: SK-MEL-5, 48 h; for CC50: read-out: LC50 (the source's name); in short: as §1
HT-29 = test: Cytotoxicity against human HT-29 cells assessed as cell growth at 10 uM after 48 hrs by sulforhodamine B assay; conditions: HT-29, 48 h, read-out: Activity
A498 = test: Cytotoxicity against human A498 cells assessed as cell growth at 1 uM after 48 hrs by sulforhodamine B assay; conditions: A498, 48 h, read-out: Activity; in short: as §2
COLO 205 = test: Cytotoxicity against human COLO205 cells assessed as cell growth at 0.001 uM after 48 hrs by sulforhodamine B assay; conditions: COLO 205, 48 h, read-out: Activity; in short: as §2

## COc1cc(C)cc(-c2c(-c3ccnc(-c4ccc(C(C)=O)cc4)c3)cnn2CC#N)c1
HCC 2998 [1]
  growth at 0.01 µM: 98%
TK-10
  TGI: > 100 µM
  CC50: > 100 µM
A549 [2]
  growth at 0.01 µM: 84%
SW-620 [3]
  GI50: 2.27 µM
  TGI: > 100 µM
  CC50: > 100 µM
SW-620 [4]
  growth at 10 µM: 14%
SNB-19
  growth at 0.01 µM: 102%
HOP-92 [5]
  growth at 0.1 µM: 61%
SW-620 [6]
  growth at 0.1 µM: 71%
HCT-15
  growth at 10 µM: 53.3%
UACC-257
  growth at 10 µM: 36%
EKVX [7]
  growth at 0.1 µM: 91%
[8]
  growth at 1 µM: -4%
EKVX [9]
  growth at 10 µM: 98.6%
HL-60(TB)
  growth at 10 µM: 57%
KM12 [10]
  growth at 0.1 µM: 85%
MOLT-4
  growth at 0.1 µM: 81%
SK-MEL-5 [11]
  growth at 0.001 µM: 95%
UACC-62 [12]
  growth at 0.001 µM: 93%
BT-549
  growth at 10 µM: 60%
UACC-62 [13]
  growth at 0.01 µM: 88%
NCI-H322M
  growth at 10 µM: 70%
CAKI-1
  growth at 0.001 µM: 104%
M14
  GI50: 1.97 µM
  CC50: > 100 µM
KM12 [14]
  growth at 0.01 µM: 97%
HOP-92 [15]
  growth at 1 µM: -9%
MDA-MB-435
  GI50: 1.93 µM
  TGI: > 100 µM
  CC50: > 100 µM
HCC 2998 [16]
  growth at 0.001 µM: 95%
A549 [17]
  growth at 0.001 µM: 95%
SK-MEL-5 [18]
  GI50: 1.94 µM
  TGI: 4.96 µM
  CC50: > 100 µM
HT-29
  growth at 10 µM: 6%
A498
  growth at 1 µM: 17%
COLO 205
  growth at 0.001 µM: 109%

## COc1cc(C)cc(-c2c(-c3ccnc(-c4ccc(N(C)C)cc4)c3)cnn2CC#N)c1
HCC 2998 [1]
  growth at 0.01 µM: 30%
TK-10
  GI50: 0.636 µM
  TGI: > 100 µM
  CC50: > 100 µM
A549 [2]
  growth at 0.01 µM: 59%
SW-620 [3]
  GI50: 0.0394 µM
  TGI: > 100 µM
  CC50: > 100 µM
SW-620 [4]
  growth at 10 µM: 11%
SNB-19
  growth at 0.01 µM: 44%
HOP-92 [5]
  growth at 0.1 µM: -3%
SW-620 [6]
  growth at 0.1 µM: 12%
HCT-15
  growth at 10 µM: 8.33%
UACC-257
  growth at 10 µM: 18%
EKVX [7]
  growth at 0.1 µM: 14%
[8]
  growth at 1 µM: -31%
EKVX [9]
  growth at 10 µM: 45.8%
HL-60(TB)
  growth at 10 µM: -5.87%
KM12 [10]
  growth at 0.1 µM: -36%
MOLT-4
  growth at 0.1 µM: 9%
SK-MEL-5 [11]
  growth at 0.001 µM: 95%
UACC-62 [12]
  growth at 0.001 µM: 96%
BT-549
  growth at 10 µM: -26.5%
UACC-62 [13]
  growth at 0.01 µM: 38%
NCI-H322M
  growth at 10 µM: 21%
CAKI-1
  growth at 0.001 µM: 124%
M14
  GI50: 0.0541 µM
  TGI: 0.483 µM
  CC50: > 100 µM
KM12 [14]
  growth at 0.01 µM: 20%
HOP-92 [15]
  growth at 1 µM: -20%
MDA-MB-435
  GI50: 0.0226 µM
  TGI: 0.0669 µM
  CC50: > 100 µM
HCC 2998 [16]
  growth at 0.001 µM: 96%
A549 [17]
  growth at 0.001 µM: 95%
SK-MEL-5 [18]
  GI50: 0.0394 µM
  TGI: 0.309 µM
  CC50: > 100 µM
HT-29
  growth at 10 µM: -48%
A498
  growth at 1 µM: 17%
COLO 205
  growth at 0.001 µM: 98%

## Cc1cc(O)cc(-c2nn(CC#N)cc2-c2ccnc(-c3ccc(N(C)C)cc3)c2)c1
HCC 2998 [1]
  growth at 0.01 µM: 88%
TK-10
  GI50: 8.4 µM
  TGI: 57.8 µM
  CC50: > 100 µM
A549 [2]
  growth at 0.01 µM: 91%
SW-620 [3]
  GI50: 2.83 µM
  TGI: 17.5 µM
  CC50: > 100 µM
SW-620 [4]
  growth at 10 µM: -33%
SNB-19
  growth at 0.01 µM: 95%
HOP-92 [5]
  growth at 0.1 µM: 73%
SW-620 [6]
  growth at 0.1 µM: 83%
HCT-15
  growth at 10 µM: 22.9%
UACC-257
  growth at 10 µM: -25%
EKVX [7]
  growth at 0.1 µM: 81%
[8]
  growth at 1 µM: 15%
EKVX [9]
  growth at 10 µM: 71.6%
HL-60(TB)
  growth at 10 µM: 7.44%
KM12 [10]
  growth at 0.1 µM: 66%
MOLT-4
  growth at 0.1 µM: 89%
SK-MEL-5 [11]
  growth at 0.001 µM: 92%
UACC-62 [12]
  growth at 0.001 µM: 90%
BT-549
  growth at 10 µM: 31.8%
UACC-62 [13]
  growth at 0.01 µM: 96%
NCI-H322M
  growth at 10 µM: -11%
CAKI-1
  growth at 0.001 µM: 103%
M14
  GI50: 1.83 µM
  TGI: 4.76 µM
  CC50: 20.4 µM
KM12 [14]
  growth at 0.01 µM: 76%
HOP-92 [15]
  growth at 1 µM: 25%
MDA-MB-435
  GI50: 1.01 µM
  TGI: 3.21 µM
  CC50: > 100 µM
HCC 2998 [16]
  growth at 0.001 µM: 91%
A549 [17]
  growth at 0.001 µM: 104%
SK-MEL-5 [18]
  GI50: 1.99 µM
  TGI: 5.75 µM
  CC50: 22.9 µM
HT-29
  growth at 10 µM: -52%
A498
  growth at 1 µM: 5%
COLO 205
  growth at 0.001 µM: 109%
